# Assays:
# Trypanosoma cruzi [1] = assay: Antitrypanosomal activity against nifurtimox-sensitive Trypanosoma cruzi Tulahuen CL2 infected in human MRC-5 SV2 cells assessed as inhibition of parasite growth measured after 7 days by spectrophotometric analysis; type: functional, organism-based; details: Tulahuen CL2, MRC-5 SV2, 168 h
# [2] = Cytotoxicity against human MRC-5 SV2 cells assessed as reduction in cell growth measured after 3 days by resazurin dye based fluorometric analysis; details: time 3 day
# [3] = Selectivity index, ratio of CC50 for human MRC-5 SV2 cells to IC50 for antitrypanosomal activity against nifurtimox-sensitive Trypanosoma cruzi Tulahuen CL2 infected in human MRC-5 SV2 cells; type: toxicity, cell-based; details: read-out: Ratio CC50/IC50
# Procedure, shortened: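 Ratio of MRC-5SV2 CC50 (3-day resazurin assay) to IC50 against T. cruzi amastigotes in MRC-5SV2 cells (7-day CPRG assay).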
# Leishmania infantum = assay: Antileishmanial activity against amastigote form of Leishmania infantum MHOM/MA(BE)/67 infected in Swiss mouse peritoneal macrophages assessed as reduction in parasite growth treated at 2 hrs post-infection and measured after 5 days by Giemsa staining based microscopic analysis; type: functional, organism-based; details: MHOM/MA(BE)/67, Peritoneal macrophage
# Procedure, shortened: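 Swiss mouse peritoneal macrophages, harvested after 2-day potato-starch stimulation, infected 48 h after plating; compounds added 2 h post-infection.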
# [4] = Cytotoxicity against Swiss mouse peritoneal macrophages assessed as cell detachment, lysis and granulation measured after 5 days by microscopic analysis; type: cell-based, Peritoneal macrophage; details: time 5 day
# Procedure, shortened: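 Scored within the Leishmania macrophage assay over 5 days: detachment, lysis and granulation judged semi-quantitatively by microscopy across at least 500 cells. CC50 derived from % reduction in normal cells versus untreated wells.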
# [5] = Selectivity index, ratio of CC50 for Swiss mouse peritoneal macrophages to IC50 for antileishmanial activity against amastigote form of Leishmania infantum MHOM/MA(BE)/67 infected in Swiss mouse peritoneal macrophages; type: toxicity; details: read-out: Ratio CC50/IC50
# Procedure, shortened: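 Ratio of macrophage CC50 to L. infantum amastigote IC50, both taken from the same 5-day macrophage assay.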
# [6] = system: Trypanosoma brucei rhodesiense; assay: Antitrypanosomal activity against Trypanosoma brucei rhodesiense STIB900 measured after 6 hrs by alamar blue dye based fluorimetry analysis; type: functional, organism-based; details: STIB900, 6 h
# Trypanosoma cruzi [7] = assay: Antitrypanosomal activity against Trypanosoma cruzi Y bloodstream trypomastigotes assessed as inhibition of parasite growth incubated for 24 hrs by light microscopy; type: functional, organism-based
# Trypanosoma cruzi [8] = assay: Antitrypanosomal activity against intracellular amastigote form of Trypanosoma cruzi Y infected in Swiss Webster mouse cardiomyocytes assessed as inhibition of parasite growth incubated for 48 hrs by Giemsa staining based microscopic analysis; type: functional, organism-based; details: Cardiac muscle cell
# Procedure, shortened: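 Primary 2D mouse embryo cardiac cell cultures, infected for 24 h, then washed and exposed for 48 h at 37 °C to a serial dilution. Cells fixed and stained with Giemsa; infected cells and parasites per infected cell scored in 200 host cells. Activity expressed from the inhibition index; two independent experiments run in duplicate.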
# [9] = Cytotoxicity against Swiss Webster mouse 2D cardiomyocytes assessed as reduction in cell viability measured after 48 hrs by PrestoBlue assay; set-up: species or system Cardiac Muscle Cell; details: read-out: LC50
# Procedure, shortened: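 Mouse embryo heart cells as monolayer (2D) or 3D aggregates (25 × 10³ cells/well on 1% agarose). Uninfected cultures exposed 48 h to rising concentrations. Morphology checked by light microscopy; viability read by PrestoBlue; CC₅₀ determined.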
SMILES,IC50 (Trypanosoma cruzi [1]),CC50 at 72 h [2],selectivity ratio [3],IC50 (Leishmania infantum),CC50 at 120 h [4],selectivity ratio [5],EC50 [6],IC50 (Trypanosoma cruzi [7]),IC50 (Trypanosoma cruzi [8]),CC50 at 48 h [9]
NCc1nn([C@@H]2O[C@H](CO)[C@@H](O)[C@H]2O)c2ncnc(N)c12,11.1 µM,59.3 µM,5,2 µM,8 µM,4,–,–,–,–
Nc1ncnc2c1c(Br)nn2[C@@H]1O[C@H](CO)[C@@H](O)[C@H]1O,4.37 µM,> 64 µM,> 15,29.4 µM,> 64 µM,> 2,–,–,–,–
Nc1ncnc2c1ccn2[C@@H]1O[C@H](CO)C[C@H]1O,–,–,–,–,–,–,0.00052 µM,–,–,–
C=C(C)c1nn([C@@H]2O[C@H](CO)[C@@H](O)[C@H]2O)c2ncnc(N)c12,29.5 µM,0.35 µM,< 1,24.1 µM,32 µM,1,–,–,–,–
Nc1ncnc2c1c(/C=C/c1ccccc1)nn2[C@@H]1O[C@H](CO)[C@@H](O)[C@H]1O,16.5 µM,> 64 µM,> 4,50.8 µM,> 64 µM,> 1,–,–,–,–
Nc1ncnc2c1ccn2[C@@H]1O[C@H](CO)[C@@H](O)[C@H]1O [TUBERCIDIN],–,–,–,–,–,–,0.036 µM,–,–,–
Nc1ncnc2c1c(C#Cc1ccccc1)nn2[C@@H]1O[C@H](CO)[C@@H](O)[C@H]1O,29.4 µM,> 64 µM,> 2,49.4 µM,> 64 µM,> 1,–,–,–,–
C#Cc1nn([C@@H]2O[C@H](CO)[C@@H](O)[C@H]2O)c2ncnc(N)c12,2.78 µM,≥ 46.5 µM,20,10.4 µM,≥ 8 µM,1,–,–,–,–
Nc1ncnc2[nH]ncc12,0.57 µM,2.46 µM,5,0.18 µM,> 64 µM,> 355,–,–,–,–
Nc1ncnc2c1c(N)nn2[C@@H]1O[C@H](CO)[C@@H](O)[C@H]1O,7.64 µM,23 µM,3,6.82 µM,8 µM,1,–,–,–,–
Nc1ncnc2c1c(C(F)F)nn2[C@@H]1O[C@H](CO)[C@@H](O)[C@H]1O,8.3 µM,2.42 µM,< 1,0.25 µM,0.25 µM,1,–,–,–,–
Cc1ccc(-c2nn([C@@H]3O[C@H](CO)[C@@H](O)[C@H]3O)c3ncnc(N)c23)s1,7.1 µM,> 64 µM,> 9,≥ 32 µM,> 64 µM,> 1,–,–,–,–
Nc1ncnc2c1c(-c1ccc(Cl)cc1Cl)nn2[C@@H]1O[C@H](CO)[C@@H](O)[C@H]1O,6.06 µM,> 64 µM,> 11,52.8 µM,> 64 µM,> 1,–,–,–,–
Cc1nn([C@@H]2O[C@H](CO)[C@@H](O)[C@H]2O)c2ncnc(N)c12,4.68 µM,57.5 µM,12,32.7 µM,40 µM,1,–,–,–,–
O=c1[nH]cnc2c1cnn2[C@@H]1O[C@H](CO)[C@@H](O)[C@H]1O,7.18 µM,> 64 µM,9,6.66 µM,> 64 µM,10,–,–,–,–
Nc1ncnc2c1c(-c1ccc(Cl)cc1)nn2[C@H]1C[C@H](O)[C@@H](CO)O1,2.49 µM,> 64 µM,> 22,≥ 32.5 µM,≥ 32 µM,1,–,–,–,–
Nc1ncnc2c1c(-c1ccc(C(F)(F)F)cc1)nn2[C@@H]1O[C@H](CO)[C@@H](O)[C@H]1O,6.34 µM,> 64 µM,> 10,57 µM,> 64 µM,> 1,–,–,–,–
Nc1ncnc2c1c(-c1c[nH]nn1)nn2[C@@H]1O[C@H](CO)[C@@H](O)[C@H]1O,0.43 µM,0.6 µM,1,43.1 µM,> 64 µM,> 1,–,–,–,–
Nc1ncnc2c1c(-c1ccncc1)nn2[C@@H]1O[C@H](CO)[C@@H](O)[C@H]1O,21.5 µM,> 64 µM,> 3,25.4 µM,> 64 µM,> 3,–,–,–,–
Nc1ncnc2c1c(-c1ccccn1)nn2[C@@H]1O[C@H](CO)[C@@H](O)[C@H]1O,30.1 µM,36.4 µM,1,≥ 50.8 µM,> 64 µM,1,–,–,–,–
Oc1ncnc2[nH]ncc12 [ALLOPURINOL],9.75 µM,> 64 µM,> 7,3.51 µM,> 64 µM,> 18,–,–,–,–
Nc1ncnc2c1cnn2[C@@H]1O[C@H](CO)[C@@H](O)[C@H]1O,0.29 µM,> 64 µM,> 219,1.06 µM,> 64 µM,> 60,–,> 81 µM,2.46 µM,> 500 µM
Nc1ncnc2c1c(I)nn2[C@@H]1O[C@H](CO)[C@@H](O)[C@H]1O,12.6 µM,25.4 µM,2,25.4 µM,> 64 µM,> 2,–,–,–,–
Nc1ncnc2c1c(Cl)nn2[C@@H]1O[C@H](CO)[C@@H](O)[C@H]1O,2.89 µM,> 64 µM,> 22,> 64 µM,> 64 µM,> 1,–,–,–,–
NC(=O)c1nn([C@@H]2O[C@H](CO)[C@@H](O)[C@H]2O)c2ncnc(N)c12,0.25 µM,0.25 µM,1,8.11 µM,8 µM,1,–,–,–,–
N#Cc1nn([C@@H]2O[C@H](CO)[C@@H](O)[C@H]2O)c2ncnc(N)c12,0.95 µM,34.6 µM,36,8 µM,> 64 µM,> 8,–,–,–,–

# — ChEMBL document CHEMBL4811241, “Revisiting Pyrazolo[3,4-d]pyrimidine Nucleosides as Anti-Trypanosoma cruzi and Antileishmanial Agents” (J Med Chem, 2021)
